Here are results for 17 compounds from ChEMBL document CHEMBL1909500, “Synthesis and in vitro anticancer activity of 6,7-methylenedioxy (or 5-hydroxy-6-methoxy)-2-(substituted selenophenyl)quinolin-4-one analogs” (Eur J Med Chem, 2011).

Molecules are shown by their SMILES.

For one assay, the system named is HL-60. Description: Cytotoxicity against human HL60 cells after 48 hrs by MTT assay. The class given is functional, cell-based. To be noted: HL-60, 48 h. In short, it runs like this: (§1)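 H460 or HL-60 cells were exposed to vehicle or compound for 48 h. Growth was read by MTT reduction at 570 nm, and IC50 was calculated.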
(In general: Tetrazolium assays rely on reduction of a dye to a coloured formazan, in cell work by metabolically active cells.)

The subject of a further assay is NCI-H460. Nature of the assay: Cytotoxicity against human H460 cells after 48 hrs by MTT assay. The following applies: NCI-H460, 48 h. The class given is functional, cell-based. The method in brief:
as §1

In assay [1] the test system is Detroit 551. Nature of the assay: Cytotoxicity against human Detroit 551 cells after 48 hrs by MTT assay. It counts as cell-based. To be noted: Detroit 551, 48 h. The method in brief:
(§2)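 Hep 3B (hepatoma) or Detroit 551 (normal skin) cells, grown at 37 °C and 5% CO₂ in DMEM with 10% FBS, penicillin/streptomycin and 1% L-glutamine, were used in log phase. Cells were exposed to vehicle or compound for 48 h. Growth was read by MTT reduction at 570 nm, and IC50 was calculated.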

The nature of assay [2]: Cytotoxicity against human Hep3B cells after 48 hrs by MTT assay. The class given is functional, cell-based, Hep 3B2. In short, it runs like this:
as §2

The test system of assay [3] is Detroit 551. Description: Selectivity ratio of IC50 for human Detroit 551 cells to IC50 for human Hep3B cells.
For assay [4], the system named is Detroit 551. Description: Selectivity ratio of IC50 for human Detroit 551 cells to IC50 for human H460 cells.

For orientation: IC50 means the point on the concentration scale where inhibition reaches its midpoint. Read a low IC50 as greater potency.

As to `COc1ccc2[nH]c(-c3cc[se]c3)cc(=O)c2c1O`, the IC50 in the assay with HL-60 is 400 nM; with NCI-H460, 800 nM; with Detroit 551 [1] it was above 100000 nM; in assay [2], 300 nM.

Turning to `COc1ccc2[nH]c(-c3cc[se]c3)cc(=O)c2c1OC`, the IC50 with HL-60 is 1700 nM; in the assay on NCI-H460, 100000 nM; in the assay on Detroit 551 [1] it was above 100000 nM; in assay [2] it was 100000 nM.

In the case of `O=c1cc(-c2cc[se]c2)[nH]c2cc3c(cc12)OCO3`, the IC50 was 900 nM with HL-60, 1400 nM with NCI-H460, above 10000 nM in the assay with Detroit 551 [1] and 800 nM in assay [2].

`Oc1cc(-c2cccs2)nc2cc3c(cc12)OCO3`: the IC50 is 1000 nM in the assay with HL-60, 1000 nM with NCI-H460, above 5000 nM with Detroit 551 [1] and 700 nM in assay [2].

Consider `O=c1cc(-c2ccc[se]2)[nH]c2cc3c(cc12)OCO3`, for which the IC50 is 500 nM with HL-60, 1000 nM in the assay with NCI-H460, 50000 nM with Detroit 551 [1] and 800 nM in assay [2]. In addition, the “Ratio IC50” value with Detroit 551 [3] and in the assay with Detroit 551 [4] was 50 throughout.

`COc1ccc2[nH]c(-c3ccc[se]3)cc(=O)c2c1`: the IC50 was 600 nM with HL-60, 2400 nM with NCI-H460, above 10000 nM with Detroit 551 [1] and 3200 nM in assay [2].

In the case of `Cc1ccc(-c2cc(=O)c3cc4c(cc3[nH]2)OCO4)o1`, the IC50 in the assay on HL-60 was 4300 nM; with NCI-H460 it was 9800 nM; in the assay with Detroit 551 [1] it was above 10000 nM; in assay [2], 10000 nM.

With `COc1ccc2[nH]c(-c3ccc(C)[se]3)cc(=O)c2c1`, the IC50 is 400 nM with HL-60, 2000 nM in the assay with NCI-H460, above 10000 nM in the assay on Detroit 551 [1] and 3000 nM in assay [2].

As for `Oc1cc(-c2ccco2)nc2cc3c(cc12)OCO3`, the IC50 with HL-60 is 6800 nM; with NCI-H460, above 15000 nM; with Detroit 551 [1], above 15000 nM; in assay [2], above 15000 nM.

In the case of `COc1ccc2[nH]c(-c3ccc[se]3)cc(=O)c2c1O`, the IC50 in the assay on HL-60 was 1100 nM; with NCI-H460 it was 400 nM; with Detroit 551 [1] it was 100000 nM; in assay [2] it was 700 nM.

For `O=c1cc(-c2ccoc2)[nH]c2cc3c(cc12)OCO3`, the IC50 in the assay on HL-60 was 3400 nM; in the assay on NCI-H460, 15800 nM; in the assay with Detroit 551 [1], above 25000 nM; in assay [2], 9600 nM.

For the compound `COc1ccc2[nH]c(-c3ccc[se]3)cc(=O)c2c1OC`, the IC50 with HL-60 is 7700 nM; in the assay with NCI-H460, 91500 nM; with Detroit 551 [1], above 100000 nM; in assay [2] it was above 100000 nM.

In the case of `Cc1ccc(-c2cc(=O)c3cc4c(cc3[nH]2)OCO4)s1`, the IC50 in the assay on HL-60 is 300 nM; in the assay with NCI-H460 it was 400 nM; in the assay with Detroit 551 [1] it was above 5000 nM; in assay [2] it was 700 nM.

With `COc1ccc2[nH]c(-c3ccc(C)[se]3)cc(=O)c2c1O`, the IC50 in the assay on HL-60 is 400 nM; with NCI-H460 it was 900 nM; in the assay with Detroit 551 [1] it was above 50000 nM; in assay [2] it was 800 nM.

Consider `COc1ccc2[nH]c(-c3cc[se]c3)cc(=O)c2c1`, for which the IC50 in the assay on HL-60 is 700 nM; in the assay with NCI-H460 it was 2300 nM; in the assay on Detroit 551 [1] it was above 10000 nM; in assay [2], 3700 nM.

For the compound `COc1ccc2[nH]c(-c3ccc(C)[se]3)cc(=O)c2c1OC`, the IC50 in the assay with HL-60 was 3100 nM; with NCI-H460 it was above 50000 nM; in the assay with Detroit 551 [1], above 50000 nM; in assay [2], above 50000 nM.

In the case of `O=c1cc(-c2ccsc2)[nH]c2cc3c(cc12)OCO3`, the IC50 was 900 nM in the assay on HL-60, 4300 nM in the assay on NCI-H460, above 25000 nM in the assay with Detroit 551 [1] and 2200 nM in assay [2].
